High-throughput results from PubChem.
PREPL inh: human PREPL enzyme inhibition | Q4J6C6 | recombinant PREPL, fluorescence polarization activity-based probe | inhibition, % at 5.96 µM | hit rate 0.68% among 320,000 | AID 2751; in the data active = inhibition above about 43%;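 also: 0% = enzyme with DMSO and 100% = wells lacking enzyme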
Target sequence (Q4J6C6 whole entry, looked up): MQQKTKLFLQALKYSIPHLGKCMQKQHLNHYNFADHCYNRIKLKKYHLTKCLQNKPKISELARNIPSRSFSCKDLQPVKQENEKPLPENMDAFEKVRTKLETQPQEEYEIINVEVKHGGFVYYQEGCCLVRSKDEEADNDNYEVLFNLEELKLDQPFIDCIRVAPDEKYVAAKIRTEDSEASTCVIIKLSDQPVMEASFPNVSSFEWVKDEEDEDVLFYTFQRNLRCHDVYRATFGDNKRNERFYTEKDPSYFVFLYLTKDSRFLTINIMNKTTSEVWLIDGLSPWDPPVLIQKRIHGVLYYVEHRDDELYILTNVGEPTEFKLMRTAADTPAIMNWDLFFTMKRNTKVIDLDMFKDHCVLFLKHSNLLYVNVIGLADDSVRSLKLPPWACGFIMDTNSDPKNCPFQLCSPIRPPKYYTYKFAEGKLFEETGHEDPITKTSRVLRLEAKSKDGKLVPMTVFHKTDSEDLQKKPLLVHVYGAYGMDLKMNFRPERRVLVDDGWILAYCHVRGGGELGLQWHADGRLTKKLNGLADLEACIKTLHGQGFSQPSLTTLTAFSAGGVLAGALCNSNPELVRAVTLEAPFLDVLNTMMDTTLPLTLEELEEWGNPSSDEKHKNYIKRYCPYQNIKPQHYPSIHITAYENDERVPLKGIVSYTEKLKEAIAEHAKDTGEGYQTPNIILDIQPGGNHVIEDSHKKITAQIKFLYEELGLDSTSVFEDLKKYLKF
SKN-1 block: C. elegans SKN-1 inhibition; hit rate 0.49% among 360,000; AID 624304; inhibition, % at 21.8 µM; C. elegans VP596 Pgst-4::GFP/RFP ratio, acrylamide-induced, 24 h;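 active = interference check ratio from 0.5 to 1.5 plus GFP to RFP signal ratio inhibition reaching or exceeding a fixed threshold, cut at about 30% in these data, passing the limit was not always enough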
eLon inh: inhibitors of E. coli Lon protease; P0A9M0; purified E. coli Lon protease, fluorescence polarization; inhibition, % at 7.94 µM; hit rate 0.42% among 360,000; AID 602123; in the data active = inhibition above about 13%, passing the limit was not always enough;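 also: 0% = enzyme with probe and DMSO and 100% = no enzyme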
TbMetRS inhib: blocks T. brucei methionyl-tRNA synthetase activity; hit rate 0.4% among 360,000; inhibition, % at 11.9 µM; AID 624268; purified T. brucei MetRS, ATP depletion, Kinase-Glo luminescence;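 active = inhibition above a per-plate cutoff of the control wells' mean inhibition plus 3 SD, cut at about 5.5% in these data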;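 also: 0% = DMSO wells median and 100% = median of wells with control inhibitor compound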
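Material: T. brucei methionyl-tRNA synthetase, purified; reagent: substrates ATP, L-methionine and bulk Escherichia coli tRNA; dosing: 11.9 µM single point; timing: 15 min plus 2 h at 25 °C; detection: luminescence of leftover ATP; evaluation: % inhibition; control set: DMSO-only wells as low control; replicates: singlicate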
MT1-MMP act inh: MT1-MMP (human) activation inhibition; AID 651647; hit rate 0.061% among 360,000; GFP/RFP ratio change, % at 20 µM; HT1080 RFP-PRO-GFP cells, GFP/RFP ratio fluorescence, overnight; percent of plate control window, DMSO zero; P50281;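 active = GFP/RFP ratio change of at least 30% with cell ATP level not reduced by more than half and red fluorescence within 50% of control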
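system = RFP-PRO-GFP reporter HT1080 cells | dosing = 20 µM single dose, 1% DMSO | timing = overnight cell settling, then overnight compound exposure, 37 °C, 5% CO2 | read-out basis = GFP/RFP fluorescence ratio | controls = DMSO and RFP-L50D-GFP cell wells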
iPSC survival up: enhancers of human iPSC single-cell survival | hiPSC single-cell survival, ATPlite luminescence; 100% = ROCK inhibitor wells, 0% = DMSO | survival enhancement, % at 20 µM | hit rate 0.044% among 360,000 | AID 602274; in the data active = survival enhancement above about 18%;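 also: cells exposed to compounds for 16 hours before the ATP read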
eLon confirm: confirmation of E. coli Lon protease inhibitors | inhibition, % at 7.94 µM | AID 602230 | shares compounds with eLon inh | purified E. coli Lon, fluorescence polarization | hit rate 31% among 1,400; in the data active = inhibition above about 16%;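 also: 0% = enzyme with probe and DMSO and 100% = no enzyme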
Tb MetRS conf: Trypanosoma brucei MetRS inhibition confirmed; shares compounds with TbMetRS inhib; T. brucei MetRS enzyme, luminescence (ATP depletion); inhibition, % at 11.9 µM; hit rate 93% among 1,400; AID 624412; in the data active = inhibition above about 7%
Jurkat cytotox: kills Jurkat cells in T. brucei MetRS counterscreen | AID 624413 | hit rate 12% among 1,400 | shares compounds with TbMetRS inhib | inhibition, % at 8.3 µM | Jurkat cells viability, ATP luminescence; in the data active = inhibition above about 15%;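 also: 0% = vehicle and 100% = reference inhibitor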
TbMetRS FP orth: inhibits T. brucei methionyl tRNA synthetase in orthogonal FP test; shares compounds with TbMetRS inhib; purified T. brucei MetRS, fluorescence polarization; inhibition, % at 11.9 µM; hit rate 44% among 1,400; AID 651607; in the data active = inhibition above about 17%;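 also: 0% = vehicle wells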
MT1-MMP conf: blocks activation of human MT1-MMP in validation testing. hit rate 10% among 200. inhibition, % at 20 µM. shares compounds with MT1-MMP act inh. HT1080 RFP-PRO-GFP cells, GFP and RFP fluorescence ratio, overnight;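 active = inhibition of at least 50% in the primary cell screen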
Starred values were filed as active, the others as inactive; nt = no result given. Shown are actives, neighbours in structure and some others; about 1.8% of the full set was active somewhere.

SMILES	PREPL inh	SKN-1 block	eLon inh	TbMetRS inhib	MT1-MMP act inh	iPSC survival up	eLon confirm	Tb MetRS conf	Jurkat cytotox	TbMetRS FP orth	others
Cn1c(SCC(=O)NCC2CCCO2)nc2c(c1=O)SCC2 (centres undefined)	2	-7	52*	0	-2	0	1	nt	nt	nt
Cc1cc2cc(CNC(=O)c3ccc(S(=O)(=O)N4CCCCC4)cc3)ccc2n1C	6	62*	16*	0	40*	2	-10	nt	nt	nt	MT1-MMP conf=4
O=C(NCCCCNC(=O)c1ccccc1Br)c1ccccc1Br	9	3	1	-1	19	0	nt	nt	nt	nt
Cc1ccc(NC(=O)COC(=O)C2(c3ccc(Cl)cc3)CCCC2)cc1	-13	4	4	6.9*	-9	1	nt	12*	3	12
Cc1ccc(C(=O)Nn2c(O)c(C=C3N=c4ccccc4=N3)sc2=S)cc1	15	1	26*	7.5*	0	-1	33*	14*	7	18*
CCCCn1c(=NC(=O)c2cccnc2)c(C#N)cc2c(=O)n3cccc(C)c3nc21	-6	-15	24*	0	-6	3	2	nt	nt	nt
CC1(C)CC(=O)C=C(NNC(=O)c2cccnc2)C1	0	-13	31	0	-1	0	nt	nt	nt	nt
Cc1ccc(C2C(C#N)=C(N)OC3=C2C(=O)CC(C)(C)C3)s1 (centres undefined)	-6	7	0	0	-4	0	nt	nt	nt	nt
CC(C)N(C(=O)CSc1nnc(C2CC2)n1C1CC1)c1ccccc1	nt	4	0	0	1	1	nt	nt	nt	nt
CN(CC(=O)Nc1ccc(Cl)cc1)C(=O)CCc1c[nH]c2ccccc12	-2	5	1	34*	2	-1	nt	55*	0	23*
C[C@H](O)[C@@H]1CN2CCc3c([nH]c4ccccc34)[C@@H]2C[C@@H]1N(C)C(=S)NCCc1ccccc1	nt	-45	197*	7.8*	-68	0	121*	6.7*	6	11
Cc1cccc(NC(=O)NCC(F)(F)F)n1	9	18	27*	0	-3	3	14	nt	nt	nt
COCCN1C(=O)C(CC(=O)Nc2ccc(C(=O)O)cc2)SC1=Nc1ccccc1 (centres undefined)	-3	17	-5	-1	1	3	nt	nt	nt	nt
CSc1ccc(CN2CCN(S(=O)(=O)Cc3ccccc3)CC2)cc1	-12	1	-2	0	0	0	nt	nt	nt	nt
O=C(C/C=N\OCc1ccc([N+](=O)[O-])cc1)Nc1ccc(Br)cc1	9	8	17*	83*	3	4	-2	101*	-1	91*
Cc1c(C(=O)O)c(O)cc2c1C(=O)c1c(O)c([C@@H]3O[C@H](CO)[C@@H](O)[C@H](O)[C@H]3O)c(O)c(O)c1C2=O	4	70	45*	0	50*	0	22*	nt	nt	nt	MT1-MMP conf=41
Cc1cc(Cl)cc(C)c1OCCCCCn1ccnc1	-4	4	3	7.8*	1	-1	nt	19*	7	10
CN(C)c1ccc(C(CNS(=O)(=O)c2ccc3ccccc3c2)c2c[nH]c3ccccc23)cc1 (centres undefined)	33	14	-2	0	1	-2	nt	nt	nt	nt
O=C(N=Nc1c(O)[nH]c2ccc(Br)cc12)c1ccccc1-n1cccc1	3	3	24*	8.6*	-8	-1	4	26*	76*	12
CCN1CCN(CC#CCOc2ccccc2OC)CC1	14	2	10	-1	2	-1	nt	nt	nt	nt
CC/C(=N/O)C(=O)c1ccc(Br)cc1	2	-7	-2	6.2*	-1	1	nt	19*	-3	11
N#CC(C#N)=C1C=C2C=C(N3CCCCC3)CCC2CC1 (centres undefined)	8	nt	nt	nt	nt	nt	nt	nt	nt	nt
O=C(OCn1nnc2ccccc2c1=O)c1cn(-c2ccccc2)nc1-c1cccnc1	-10	-7	5	-1	-1	1	nt	nt	nt	nt
C=CCn1c(C)cc(C(=O)CSc2nnc(-c3cccc(S(=O)(=O)N(CC)CC)c3)o2)c1C	0	8	2	0	-5	-1	nt	nt	nt	nt
Cc1cc(C)c(C(=O)COC(=O)CCNS(=O)(=O)c2c(Cl)cccc2Cl)cc1C	-5	7	-5	0	5	2	nt	nt	nt	nt
SMILES	PREPL inh	SKN-1 block	eLon inh	TbMetRS inhib	MT1-MMP act inh	iPSC survival up	eLon confirm	Tb MetRS conf	Jurkat cytotox	TbMetRS FP orth	others
CCCn1c(C(C)Nc2nc(C)cs2)nc2cc(Cl)c(Cl)cc21 (centres undefined)	-31	1	116*	0	1	2	-2	nt	nt	nt
COc1cccc(/C(C)=N/N=C(\C)c2cccc(OC)c2)c1	nt	-8	-1	0	2	0	nt	nt	nt	nt
CCn1cnc2cc(NCc3ccc(OC)cc3)ccc21	14	-3	2	0	3	-2	nt	nt	nt	nt
CNC(=O)COC(=O)c1ccc(Cl)c(S(N)(=O)=O)c1	7	-1	-2	6.4*	-4	-1	nt	3	-5	3
COc1ccc(-c2nnc(SCC(=O)N3CCN(c4ccccc4)CC3)o2)cc1OC	-13	0	3	2	11	-1	nt	nt	nt	nt
O=C(CCNC(=O)c1ccc(Br)cc1)OCc1ccccc1Cl	-22	-13	6	7.0*	0	1	nt	34*	-4	19*
CCCCNc1ccc(S(=O)(=O)c2cccc([N+](=O)[O-])c2)cc1[N+](=O)[O-]	13	-4	3	0	0	0	nt	nt	nt	nt
COc1ccc(NC(=O)CSc2c(C)nn(-c3nnc(C)c(=O)[nH]3)c2C)cc1	-4	1	5	0	1	4	nt	nt	nt	nt
O=C(N/N=C/c1ccc(-c2ccc(S(=O)(=O)Nc3ncccn3)cc2)o1)c1cc2ccccc2cc1O	27	7	26*	6.8*	1	7	30*	30*	-4	27*
